Common to all, as to type: functional
Assay [1] deals with OVCAR-4. Briefly: Cytotoxicity against human OVCAR4 cells assessed as cell growth at 10 uM after 48 hrs by sulforhodamine B assay relative to control. The following applies: OVCAR-4, 48 h, read-out: Activity. The method, boiled down: (§1)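 Compounds went through the NCI 60 cell-line screen, whose current protocol tests first at a single dose.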
Assay [2] concerns SNB-75. In words: Cytotoxicity against human SNB75 cells assessed as cell growth at 10 uM after 48 hrs by sulforhodamine B assay relative to control. The following applies: SNB-75, 48 h, read-out: Activity. (In general: The SRB assay estimates cell density from bound dye.)
Assay [3] deals with SK-MEL-2. In words: Cytotoxicity against human SK-MEL-2 cells assessed as cell growth at 10 uM after 48 hrs by sulforhodamine B assay relative to control. As to conditions: SK-MEL-2, 48 h, read-out: Activity. The method, boiled down: as §1
The subject of assay [4] is SW-620. Briefly: Cytotoxicity against human SW620 cells assessed as cell growth at 10 uM after 48 hrs by sulforhodamine B assay relative to control. The following applies: SW-620, 48 h, read-out: Activity.
Assay [5] has as its system SK-MEL-28. Briefly: Cytotoxicity against human SK-MEL-28 cells assessed as cell growth at 10 uM after 48 hrs by sulforhodamine B assay relative to control. As to conditions: SK-MEL-28, 48 h, read-out: Activity. The method, boiled down: as §1
Assay [6] relates to K562. In words: Cytotoxicity against human K562 cells assessed as cell growth at 10 uM after 48 hrs by sulforhodamine B assay relative to control. The following applies: K562, 48 h, read-out: Activity. The method, boiled down: as §1
Assay [7] relates to SK-OV-3. Briefly: Cytotoxicity against human SKOV3 cells assessed as cell growth at 10 uM after 48 hrs by sulforhodamine B assay relative to control. The following applies: SK-OV-3, 48 h, read-out: Activity. The method, boiled down: as §1
For assay [8], the system named is NCI-H322M. Briefly: Cytotoxicity against human NCI-H322M cells assessed as cell growth at 10 uM after 48 hrs by sulforhodamine B assay relative to control. As to conditions: read-out: Activity. The method, boiled down: as §1
In assay [9] the test system is DU-145. In words: Cytotoxicity against human DU145 cells assessed as cell growth at 10 uM after 48 hrs by sulforhodamine B assay relative to control. The following applies: DU-145, 48 h, read-out: Activity. The method, boiled down:
as §1

The test system of assay [10] is A498. In words: Cytotoxicity against human A498 cells assessed as cell growth at 10 uM after 48 hrs by sulforhodamine B assay relative to control. As to conditions: A498, 48 h, read-out: Activity. The method, boiled down:
as §1

Assay [11] relates to KM12. In words: Cytotoxicity against human KM12 cells assessed as cell growth at 10 uM after 48 hrs by sulforhodamine B assay relative to control. As to conditions: KM12, 48 h, read-out: Activity. The method, boiled down: as §1
In assay [12] the test system is HOP-92. Briefly: Cytotoxicity against human HOP92 cells assessed as cell growth at 10 uM after 48 hrs by sulforhodamine B assay relative to control. As to conditions: HOP-92, 48 h, read-out: Activity. The method, boiled down:
as §1

In assay [13] the test system is U-251. Briefly: Cytotoxicity against human U251 cells assessed as cell growth at 10 uM after 48 hrs by sulforhodamine B assay relative to control. As to conditions: U-251, 48 h, read-out: Activity.
For assay [14], the system named is RXF 393. Briefly: Cytotoxicity against human RXF393 cells assessed as cell growth at 10 uM after 48 hrs by sulforhodamine B assay relative to control. The following applies: RXF 393, 48 h, read-out: Activity. The method, boiled down:
as §1

For assay [15], the system named is 786-0. In words: Cytotoxicity against human 786-0 cells assessed as cell growth at 10 uM after 48 hrs by sulforhodamine B assay relative to control. As to conditions: 786-0, 48 h, read-out: Activity. The method, boiled down: as §1
In assay [16] the test system is SN12C. Briefly: Cytotoxicity against human SN12C cells assessed as cell growth at 10 uM after 48 hrs by sulforhodamine B assay relative to control. As to conditions: read-out: Activity. The method, boiled down:
as §1

The test system of assay [17] is UACC-257. Briefly: Cytotoxicity against human UACC257 cells assessed as cell growth at 10 uM after 48 hrs by sulforhodamine B assay relative to control. The following applies: UACC-257, 48 h, read-out: Activity.
The subject of assay [18] is IGROV-1. In words: Cytotoxicity against human IGROV1 cells assessed as cell growth at 10 uM after 48 hrs by sulforhodamine B assay relative to control. The following applies: IGROV-1, 48 h, read-out: Activity. The method, boiled down:
as §1

The subject of assay [19] is UO-31. Briefly: Cytotoxicity against human UO31 cells assessed as cell growth at 10 uM after 48 hrs by sulforhodamine B assay relative to control. The following applies: UO-31, 48 h, read-out: Activity.
Assay [20] relates to TK-10. In words: Cytotoxicity against human TK10 cells assessed as cell growth at 10 uM after 48 hrs by sulforhodamine B assay relative to control. As to conditions: TK-10, 48 h, read-out: Activity.
For assay [21], the system named is Malme-3M. In words: Cytotoxicity against human MALME-3M cells assessed as cell growth at 10 uM after 48 hrs by sulforhodamine B assay relative to control. The following applies: read-out: Activity. The method, boiled down: as §1

Results on 2 compounds are retold here after ChEMBL document CHEMBL1926642, “Relevance of the C-5 position to schweinfurthin induced cytotoxicity” (2011).

Each structure is given as a SMILES string.

Consider `COCc1cc(/C=C/c2cc(O)c(C/C=C(\C)CCC=C(C)C)c(OC)c2)cc2c1O[C@]1(C)CC[C@@H](O)C(C)(C)[C@H]1C2`, for which the growth at 10 µM in [1] was 108%; in assay [2] it was 84.2%; in [3] it was 109%; in assay [4] it was 129%; in assay [5], 118%; in assay [6] it was 72%. In addition, the growth at 10 µM in assay [7] came out at 145%; in [8] it was 167%; in assay [9], 105%; in assay [10], 140%; in assay [11], 123%; in assay [12] it was 108%. Moreover, the growth at 10 µM in assay [13] was 83.6%; in [14], 88%; in assay [15] it was 69.8%; in [16], 96.2%; in assay [17], 116%; in assay [18], 65.3%. For the same compound, in [19], the growth at 10 µM stood at 98.4%.

`COc1cc(/C=C/c2cc(Br)c3c(c2)C[C@@H]2C(C)(C)[C@H](O)CC[C@@]2(C)O3)cc(O)c1C/C=C(\C)CCC=C(C)C`: the growth at 10 µM in [1] came out at 110%; in assay [2] it was 91.2%; in [3] it was 112%; in assay [4] it was 119%; in [20], 113%; in [5] it was 106%. For the same compound, the growth at 10 µM in assay [6] was 79.9%; in assay [7] it was 116%; in [8], 102%; in [9] it was 91.3%; in assay [10], 94.7%; in assay [11], 97.3%. Also, the growth at 10 µM was found to be 127% in [12]; 115% in assay [21]; 86.3% in [13]; 80.7% in assay [14]; 96% in [15]; 101% in assay [16]. Besides, the figures for the growth at 10 µM in [17], in assay [18] and in assay [19] were 100%, 63.1% and 91%, respectively.
